Data taken from ChEMBL document CHEMBL4431393, “Polar Recognition Group Study of Keap1-Nrf2 Protein-Protein Interaction Inhibitors” (ACS Med Chem Lett, 2016).
≈ marks a conversion by molar mass, not a printed value.

Tests used:
[1] = Permeability of the compound at pH 7.4 by PAMPA method; type: ADME; details: read-out: permeability
Procedure, shortened: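 Effective permeability coefficients (Pe) were determined by a standard parallel artificial membrane permeability assay run on an automated PAMPA instrument. This reads out passive transcellular diffusion.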

[2] = Dissociation constant, pKa of the compound by Avdeef-Bucher potentiometric titration method; type: physicochemical
[3] = Partition coefficient, logD of the compound at pH 7.4 by Avdeef-Bucher potentiometric titration method; type: physicochemical; details: octanol/water
[4] = Intrinsic solubility of the compound at pH 7.4 by potentiometric acid-base titration method; type: physicochemical; details: buffer, read-out: Intrinsic_solubility
Keap1/Nrf2 = Keap1/Nrf2 (Homo sapiens, UniProt Q14145); test: Inhibition of Keap1 Kelch domain/FITC-9mer Nrf2 (unknown origin) interaction after 30 mins by fluorescence polarization assay; type: protein assay
Chain of Keap1/Nrf2 (Q16236 whole entry, the tested form may be a part): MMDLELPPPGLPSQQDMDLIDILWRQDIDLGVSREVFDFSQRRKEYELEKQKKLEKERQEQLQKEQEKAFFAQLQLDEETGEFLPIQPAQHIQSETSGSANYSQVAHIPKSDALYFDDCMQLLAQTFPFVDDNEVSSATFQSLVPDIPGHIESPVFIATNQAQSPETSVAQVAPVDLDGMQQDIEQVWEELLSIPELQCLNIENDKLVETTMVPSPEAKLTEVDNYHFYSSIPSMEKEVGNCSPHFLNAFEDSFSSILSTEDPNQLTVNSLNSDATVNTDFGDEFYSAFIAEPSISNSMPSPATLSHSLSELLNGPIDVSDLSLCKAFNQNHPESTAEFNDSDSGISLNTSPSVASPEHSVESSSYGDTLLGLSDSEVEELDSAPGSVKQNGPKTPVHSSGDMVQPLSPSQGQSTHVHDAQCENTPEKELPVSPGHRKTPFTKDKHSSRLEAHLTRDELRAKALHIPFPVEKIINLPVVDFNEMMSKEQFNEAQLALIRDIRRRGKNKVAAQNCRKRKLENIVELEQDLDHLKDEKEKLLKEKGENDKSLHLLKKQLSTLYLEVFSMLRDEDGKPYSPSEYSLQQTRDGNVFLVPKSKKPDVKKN
Chain of Keap1/Nrf2 (Q14145 whole entry, the tested form may be a part): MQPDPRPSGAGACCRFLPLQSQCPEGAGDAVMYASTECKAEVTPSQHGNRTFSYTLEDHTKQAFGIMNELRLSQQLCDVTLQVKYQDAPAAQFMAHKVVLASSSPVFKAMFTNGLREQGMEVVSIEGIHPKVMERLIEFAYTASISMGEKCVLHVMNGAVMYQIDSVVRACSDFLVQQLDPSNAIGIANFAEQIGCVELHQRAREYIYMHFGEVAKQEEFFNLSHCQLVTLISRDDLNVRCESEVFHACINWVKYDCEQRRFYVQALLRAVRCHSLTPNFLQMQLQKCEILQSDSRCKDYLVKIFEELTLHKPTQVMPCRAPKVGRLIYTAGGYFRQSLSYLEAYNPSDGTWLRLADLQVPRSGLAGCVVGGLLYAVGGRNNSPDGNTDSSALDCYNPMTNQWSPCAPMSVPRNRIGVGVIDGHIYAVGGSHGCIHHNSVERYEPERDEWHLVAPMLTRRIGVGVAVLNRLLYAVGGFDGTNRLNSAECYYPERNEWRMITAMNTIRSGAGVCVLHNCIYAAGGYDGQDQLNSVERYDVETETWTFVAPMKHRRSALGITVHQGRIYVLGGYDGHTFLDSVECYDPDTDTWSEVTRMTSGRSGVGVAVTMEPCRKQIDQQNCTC

Papp [1] [×10⁻⁶ cm/s] | pKa [2] | logD [3] | solubility [4] [µg/mL] | IC50 (Keap1/Nrf2) [µM] | Compound
– | 10.5 | 3.91 | 36.4 (≈ 52.2 µM) | > 50 | COC(=O)CN(c1ccc(N(CC(=O)OC)S(=O)(=O)c2ccc(NC(C)=O)cc2)c2ccccc12)S(=O)(=O)c1ccc(NC(C)=O)cc1
– | 9.67 | 3.01 | 698 (≈ 976 µM) | 0.609 | CC(=O)Nc1ccc(S(=O)(=O)N(Cc2c[nH]nn2)c2ccc(N(Cc3c[nH]nn3)S(=O)(=O)c3ccc(NC(C)=O)cc3)c3ccccc23)cc1
– | 9.8 | 3.21 | 388 (≈ 583 µM) | > 50 | CC(=O)Nc1ccc(S(=O)(=O)N(CC(N)=O)c2ccc(N(CC(N)=O)S(=O)(=O)c3ccc(NC(C)=O)cc3)c3ccccc23)cc1

Continued, compound first:

Compound | Papp [1] [×10⁻⁶ cm/s] | pKa [2] | logD [3] | solubility [4] [µg/mL] | IC50 (Keap1/Nrf2) [µM]
CC(=O)Nc1ccc(S(=O)(=O)N(Cc2nn[nH]n2)c2ccc(N(Cc3nn[nH]n3)S(=O)(=O)c3ccc(NC(C)=O)cc3)c3ccccc23)cc1 | 42.3 | 5.12 | 2.31 | 3500 (≈ 4880 µM) | –
CC(=O)Nc1ccc(S(=O)(=O)N(CC(=O)NO)c2ccc(N(CC(=O)NO)S(=O)(=O)c3ccc(NC(C)=O)cc3)c3ccccc23)cc1 | – | 8.12 | 2.87 | 942 (≈ 1350 µM) | 2.6
CC(=O)Nc1ccc(S(=O)(=O)N(CC(=O)O)c2ccc(N(CC(=O)O)S(=O)(=O)c3ccc(NC(C)=O)cc3)c3ccccc23)cc1 | 0.265 | 4.79 | – | 5000 (≈ 7480 µM) | –
CC(=O)Nc1ccc(S(=O)(=O)N(CCO)c2ccc(N(CCO)S(=O)(=O)c3ccc(NC(C)=O)cc3)c3ccccc23)cc1 | – | 10.8 | 2.99 | 655 (≈ 1020 µM) | > 50
CC(=O)Nc1ccc(S(=O)(=O)N(CC#N)c2ccc(N(CC#N)S(=O)(=O)c3ccc(NC(C)=O)cc3)c3ccccc23)cc1 | – | 10.5 | 4.65 | 14.1 (≈ 22.4 µM) | > 50
C#CCN(c1ccc(N(CC#C)S(=O)(=O)c2ccc(NC(C)=O)cc2)c2ccccc12)S(=O)(=O)c1ccc(NC(C)=O)cc1 | – | 10.7 | 4.75 | 11.2 (≈ 17.8 µM) | > 50
